Experimental findings from ChEMBL document CHEMBL1129316, “Inhibitors of human immunodeficiency virus type 1 protease containing 2-aminobenzyl-substituted 4-amino-3-hydroxy-5-phenylpentanoic acid: synthesis, activity, and oral bioavailability” (J Med Chem, 1996) are described below.

Data set [1] in a line: Oral Bioavailability was measured as area-under-curve(AUC) value at dose 125 mg/kg;b = No compound detectable in blood above the detection limit of 0.1 uM. The class given is ADME, organism-based. As to conditions: in vivo. The essentials:
(§1)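 Female Balb/c mice, fasted 24 h before and during the study, water ad libitum. Dosed by oral gavage at 125 mg/kg in a liquid formulation. Heparinized whole blood sampled at various times, methanol-extracted, cleaned on sulfobenzyl SPE, then RP-C18 HPLC with UV at 200 nm against an internal standard. Cmax taken as observed; AUC calculated. Detection limit 0.1 µM.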

Data set [2] in a line: Oral Bioavailability was measured as Maximal observed concentration (Cmax) value at dose 125 mg/kg; b = No compound detectable in blood above the detection limit of 0.1 uM. On the set-up: dose 125 mg/kg, route oral. As to conditions: in vivo. It is filed as ADME, organism-based. The essentials:
as §1

A short description of data set [3]: Solubility (phosphate-buffered saline, pH =7.4). It is filed as physicochemical. As to conditions: read-out: S. The essentials:
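About 1 mg of lyophilized amorphous inhibitor in 1 mL PBS (pH 7.4), vortexed 1 min and sonicated 30 min at 37 °C. Filtered, then centrifuged at 100 000 rpm for 30 min. Supernatant run on RP-C18 HPLC (10 mM NH4OAc/CH3CN 50/50, UV 210 nm) and quantified by external standard. Minimum detectable 0.1 µg/mL.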

Data set [4] deals with Human immunodeficiency virus 1. As to the kind of experiment: Antiviral activity against HIV-1, IIIB, in MT-4 Cells. It is filed as functional, organism-based. The following applies: Human immunodeficiency virus 1, MT4. In a few lines:
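HIV-1 strain IIIB-induced cytopathic effect in HTLV-I-transformed MT4 cells. Virus adsorbed to cells at 1 × 10⁶ cells/mL, 37 °C, 1 h. Compounds added postadsorption, final 1 × 10⁵ cells/mL. Inoculum set to kill 90% of cells in 5 days. Mock-infected and compound-only controls run. DMSO ≤0.3%, medium with 10% FBS. Viability read by MTT after 5 days. Mean of repeat determinations.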

For data set [5], the target named is T1, Human immunodeficiency virus type 1 protease (Human immunodeficiency virus 1, UniProt Q72874). As to the kind of experiment: Binding affinity against HIV-1 protease. The essentials: (§2)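 Recombinant HIV-1 PR expressed in E. coli JM105 and purified to homogeneity. Enzyme incubated at 37 °C in 0.1 M MES, 0.37 M NaCl, 4 mM EDTA, pH 6.25, with 280 µM chromogenic nonapeptide substrate (pNph). Initial rates taken from the absorbance decrease at 298 nm. IC50 fitted, then Ki = (IC50 − Et/2)/(1 + S/Km). Mean of two determinations; DMSO ≤5%.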

A further data set concerns MT4. As to the kind of experiment: Antiviral Activity against HIV-1, IIIB, in MT-4 Cells; d indicates no activity at 3 uM. The class given is functional, cell-based, Homo sapiens. In a few lines: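 MT4 cells infected with HIV-1 IIIB; virus adsorbed at 1 × 10⁶ cells/mL, 37 °C, 1 h, then plated at 1 × 10⁵ cells/mL with compound added postadsorption. Inoculum set to kill 90% of cells in 5 days. Incubated 5 days; viability of infected and mock-infected cells by MTT, read spectrophotometrically. Medium with 10% FBS; DMSO ≤0.3%. Values given as mean ± SD, n in parentheses.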

Data set [6] concerns the target T1, Human immunodeficiency virus type 1 protease. As to the kind of experiment: Binding affinity against HIV-1 protease (HIV-1 PR); d indicates no activity at 3 uM. The essentials:
as §2

Data set [7] in a line: Oral Bioavailability was measured as area-under-curve(AUC) value at dose 125 mg/kg; b = No compound detectable in blood above the detection limit of 0.1 uM. As to conditions: in vivo. The class given is ADME, organism-based. The essentials:
as §1

A short description of data set [8]: Oral Bioavailability was measured as Maximal observed concentration (Cmax) value at dose 125 mg/kg; b denotes No compound detectable in blood above the detection limit of 0.1 uM. It is filed as ADME, organism-based. Also on record: dose 125 mg/kg, route oral. As to conditions: in vivo. In a few lines: as §1
Data set [9] can be described thus: Oral Bioavailability was measured as area-under-curve(AUC) value at dose 125 mg/kg; b denotes No compound detectable in blood above the detection limit of 0.1 uM. It is filed as ADME, organism-based. As to conditions: in vivo. The essentials: as §1
The nature of data set [10]: Oral Bioavailability was measured as Maximal observed concentration (Cmax) value at dose 125 mg/kg;b = No compound detectable in blood above the detection limit of 0.1 uM. The class given is ADME, organism-based. Also on record: dose 125 mg/kg, route oral. The following applies: in vivo. In a few lines: as §1

What is called IC50 is the concentration needed to halve the response being measured. Lower therefore signals greater potency in that assay. What is called Ki is the equilibrium dissociation constant of an inhibitor or competing ligand from its target.

Values after ≈ are worked out from the molar mass of the structure shown.

For `CC(C)(C)[C@H](NC(=O)OCc1ccccc1)C(=O)N[C@@H](Cc1ccccc1)[C@@H](O)[C@@H](NCc1ccc(CNC(=O)Nc2ccccc2)cc1)C(=O)N[C@H]1c2ccccc2C[C@H]1O`, the AUC result in data set [1] is “No compound detectable”. In addition, the Cmax result in data set [2] is on record as “No compound detectable”. Besides, in [3], the solubility is less than 1 µM. For the same molecule, the midpoint of inhibition in [4], the IC50, lay at 0.175 µM. Further, in data set [5], the affinity corresponds to a Ki of 0.0033 µM.

On to `COc1ccc(CN[C@@H](C(=O)N[C@H](CO)c2ccccc2)[C@H](O)[C@H](Cc2ccccc2)NC(=O)OC(C)(C)C)cc1`, for which the concentration for half-maximal inhibition (IC50) entry with MT4 is recorded as “No activity”. The Ki result in data set [6] is “No activity”.

On to `COc1ccc(CN[C@@H](C(=O)N[C@H]2c3ccccc3C[C@H]2O)[C@H](O)[C@H](Cc2ccccc2)NC(=O)[C@@H](NC(=O)CCc2nc3ccccc3[nH]2)C(C)(C)C)cc1`, for which the AUC result in [7] is “No compound detectable”. For the same molecule, the Cmax result in data set [2] is given as “No compound detectable”. Moreover, in data set [3], the solubility is 12.2 µM (≈ 9.28 µg/mL). In addition, the IC50 in data set [4] is 0.098 µM. This molecule registered a Ki in [5] of 0.0094 µM.

As for `CC(C)(C)[C@H](NC(=O)OCc1ccccc1)C(=O)N[C@@H](Cc1ccccc1)[C@@H](O)[C@@H](NCc1ccc(OCCN2CCOCC2)cc1)C(=O)N[C@H]1c2ccccc2C[C@H]1O`, the AUC entry in [7] is on record as “No compound detectable”. Moreover, the Cmax entry in data set [2] is “No compound detectable”. The solubility in data set [3] stood at 14.5 µM (≈ 11.9 µg/mL). In [4], the IC50 turned out to be 0.047 µM. Besides, in [5], the affinity corresponds to a Ki of 0.0095 µM.

For the molecule `CC(=O)NCc1ccc(CN[C@@H](C(=O)N[C@H]2c3ccccc3C[C@H]2O)[C@H](O)[C@H](Cc2ccccc2)NC(=O)[C@@H](NC(=O)OCc2ccccc2)C(C)(C)C)cc1`, the AUC result in [7] is listed as “No compound detectable”. In addition, the Cmax entry in [2] is given as “No compound detectable”. Besides, in data set [3], the solubility was 25.3 µM (≈ 19.3 µg/mL). For the same molecule, the 50% inhibitory concentration (IC50) in data set [4] stood at 0.099 µM. The same molecule registered a Ki in data set [5] of 0.0057 µM.

With `CC(C)(C)[C@H](NC(=O)OCc1ccccc1)C(=O)N[C@@H](Cc1ccccc1)[C@@H](O)[C@@H](NCc1ccc(CNC(=O)CCc2nc3ccccc3[nH]2)cc1)C(=O)N[C@@H]1c2ccccc2C[C@H]1O`, the Cmax entry in [8] is “No compound detectable”. Moreover, in data set [9], the AUC entry is given as “No compound detectable”. The solubility in data set [3] is less than 1 µM. Besides, the IC50 in data set [4] is 0.161 µM. In addition, in [5], the affinity corresponds to a Ki of 0.0041 µM.

Take `COc1ccc(CN[C@@H](C(=O)NC2c3ccccc3C[C@H]2O)[C@H](O)[C@H](Cc2ccccc2)NC(=O)[C@@H](NC(=O)/C=C/c2ccc(OC)c(O)c2)C(C)(C)C)cc1` (stereo not given in full): the Cmax entry in data set [10] was “No compound detectable”. In addition, in [1], the AUC result is “No compound detectable”. In data set [4], 0.125 µM corresponded to half-maximal inhibition (IC50). Affinity in data set [5] was put at a Ki of 0.0058 µM.

On to `CC(C)(C)[C@H](NC(=O)OCc1ccccc1)C(=O)N[C@@H](Cc1ccccc1)[C@@H](O)[C@@H](NCc1ccc(CNC(=O)OCc2ccccc2)cc1)C(=O)N[C@H]1c2ccccc2C[C@H]1O`, for which the Cmax entry in data set [10] is recorded as “No compound detectable”. For the same molecule, in data set [7], the AUC entry is given as “No compound detectable”. Further, the solubility in data set [3] was less than 1 µM. In data set [4], this molecule came in with a half-maximal inhibitory concentration (IC50) of 0.142 µM.
